ChEMBL document CHEMBL1154819, “Synthesis and antiviral activity of boranophosphonate isosteres of AZT and d4T monophosphates” (Eur J Med Chem, 2010)
Activity calls are given as the source filed them. No cut-off for these calls is given here.

Columns and labels:
[1] = test system: Human immunodeficiency virus 1; assay: Antiviral activity against HIV1 NL4-3 infected in MAGI-CCR5 cells at 400 uM after 2 days; type: functional, organism-based
Procedure, shortened: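 HIV-1 NL4.3 stock came from 293T cells transfected with the molecular clone and was titred by p24. MAGI-CCR5 cells (10^4 cells, integrated HIV promoter–LacZ reporter, in DMEM with 10% FBS) were pretreated for 4 h with 0–400 µM compound. They were then spinoculated with 100 ng CAp24 and grown with compound. After 2 days, cells were stained for β-galactosidase and blue cells counted; EC50 is a 50% drop in blue cells.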

[2] = Cytotoxicity against human MAGI-CCR5 cells at 400 uM; type: cell-based; conditions: magi-ccr5, 400 µM
Procedure, shortened: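 MAGI-CCR5 cells were exposed to 0–400 µM compound. CC50 is the concentration inhibiting cell proliferation by 50%.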

[3] = test system: Human immunodeficiency virus 1; assay: Antiviral activity against HIV1 3B infected in human CEM cells at 400 uM after 4 to 5 days; type: functional, organism-based; conditions: CCRF-CEM
Procedure, shortened: (§1)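 CEM cells (4.5×10^5/ml) were infected at 100 CCID50 per ml, mixed 1:1 with compound dilutions and incubated at 37 °C. Giant-cell formation was scored microscopically after 4–5 days. EC50 is the concentration preventing syncytium formation by 50%.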

[4] = test system: Human immunodeficiency virus 2; assay: Antiviral activity against HIV2 ROD infected in human CEM cells at 400 uM after 4 to 5 days; type: functional, organism-based; conditions: ISOLATE ROD, CCRF-CEM; procedure, shortened: as §1
Hepatitis C virus = assay: Antiviral activity against HCV 1b infected in Huh-5-2 cells assessed as inhibition of subgenomic replication; type: functional, organism-based; conditions: Hepacivirus hominis, genotype 1b
Procedure, shortened: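 Huh-5-2 cells carry an HCV genotype 1b subgenomic replicon (I389luc-ubi-neo/NS3-3'/5.1) with a firefly luciferase fusion. They were seeded at 7000 cells/well without G418 and allowed to adhere for 24 h. Five 5-fold dilutions starting at 100 µM were then added for 72 h at 37 °C. Luciferase signal was expressed as % of untreated cultures to give EC50. Interferon alfa 2a (500 IU) served as positive control.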

Human alphaherpesvirus 1 = assay: Antiviral activity against HSV1 infected in human HEL cells assessed as inhibition of virus-induced cytopathic effect up to 200 uM after 3 days; type: functional, organism-based
Procedure, shortened: (§2)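 Confluent cell monolayers in MEM with 10% FCS, 2 mM L-glutamine and 0.075% bicarbonate were inoculated with 100 times the 50% cell culture infective dose. Compounds were added after 1–2 h of virus adsorption. Cytopathic effect was scored microscopically at about 3 days as a percentage of untreated controls, and EC50 was read from graphical plots.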

Human alphaherpesvirus 2 = assay: Antiviral activity against HSV2 infected in human HEL cells assessed as inhibition of virus-induced cytopathic effect up to 200 uM after 3 days; type: functional, organism-based; procedure, shortened: as §2
Vaccinia virus = assay: Antiviral activity against Vaccinia virus infected in human HEL cells assessed as inhibition of virus-induced cytopathic effect up to 200 uM after 3 days; type: functional, organism-based; conditions: Orthopoxvirus vaccinia
[5] = test system: Vesicular stomatitis virus; assay: Antiviral activity against VSV infected in human HEL cells assessed as inhibition of virus-induced cytopathic effect up to 200 uM after 3 days; type: functional, organism-based
Coxsackievirus B4 = assay: Antiviral activity against Coxsackievirus B4 virus infected in human HeLa cells assessed as inhibition of virus-induced cytopathic effect up to 200 uM after 3 days; type: functional, organism-based; procedure, shortened: as §2
[6] = test system: Respiratory syncytial virus; assay: Antiviral activity against RSV infected in human HeLa cells assessed as inhibition of virus-induced cytopathic effect up to 200 uM after 3 days; type: functional, organism-based; procedure, shortened: as §2
Human respirovirus 3 = assay: Antiviral activity against Parainfluenza virus 3 infected in african green monkey Vero cells assessed as inhibition of virus-induced cytopathic effect up to 200 uM after 3 days; type: functional, organism-based; procedure, shortened: as §2
[7] = test system: Mammalian orthoreovirus 1; assay: Antiviral activity against Reovirus 1 infected in african green monkey Vero cells assessed as inhibition of virus-induced cytopathic effect up to 200 uM after 3 days; type: functional, organism-based; procedure, shortened: as §2
Sindbis virus = assay: Antiviral activity against […] virus infected in african green monkey Vero cells assessed as inhibition of virus-induced cytopathic effect up to 200 uM after 3 days; type: functional, organism-based; procedure, shortened: as §2
Punta Toro virus = assay: Antiviral activity against Punta Toro virus infected in african green monkey Vero cells assessed as inhibition of virus-induced cytopathic effect up to 200 uM after 3 days; type: functional, organism-based; procedure, shortened: as §2
HeLa = assay: Cytotoxicity against human HeLa cells up to 200 uM after 3 days by MTS assay; type: cell-based; conditions: 72 h
HEL = assay: Cytotoxicity against human HEL cells up to 200 uM after 3 days by MTS assay; type: cell-based; conditions: 72 h
Vero = assay: Cytotoxicity against african green monkey Vero cells up to 200 uM after 3 days by MTS assay; type: cell-based; conditions: chlorocebus sabaeus, 72 h
[8] = Cytotoxicity against human HuH5.2 cells up to 200 uM after 3 days by MTS assay; type: cell-based; conditions: huh-5-2, 72 h
Procedure, shortened: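 Parallel Huh-5-2 cultures were seeded at 7000 cells/well and treated like the replicon assay without luciferase reagents. Proliferation was measured 3 days after compound addition by MTS bioreduction to formazan, read in a plate reader.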

CCRF-CEM [9] = assay: Cytotoxicity against human CEM cells at 400 uM after 3 days by MTS assay; type: cell-based; conditions: 72 h
[10] = Chemical stability assessed as half life of degradation in PBS of pH 1.2 by HPLC; type: physicochemical
Procedure, shortened: (§3)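 Compound at 0.1 mM initial concentration in buffer, incubated at 37 °C. Aliquots were taken at set times, frozen at −80 °C, then analysed by on-line cleaning-precolumn reversed-phase HPLC (C18, TEAB/acetonitrile gradient). Decomposition half-life was calculated, with products identified by co-injection with authentic samples.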

[11] = Chemical stability assessed as half life of degradation in PBS of pH 7.3 by HPLC; type: physicochemical; procedure, shortened: as §3
[12] = Chemical stability assessed as half life of degradation in PBS of pH 11.5 by HPLC; type: physicochemical; procedure, shortened: as §3
[13] = Chemical stability assessed as half life of degradation in culture media by HPLC; type: physicochemical
Procedure, shortened: (§4)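 Compound at an initial 0.1 mM was incubated at 37 °C in RPMI 1640 containing 10% heat-inactivated fetal calf serum. Aliquots were frozen at −80 °C and analysed by on-line precolumn-cleaning reversed-phase C18 HPLC with a TEAB/acetonitrile gradient. Decomposition half-lives were calculated.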

[14] = Stability in human CEM cells assessed as half life of degradation by HPLC; type: ADME, cell-based; conditions: CEM (CCRF-CEM) cells
Procedure, shortened: (§5)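 CEM-SS cells were washed in PBS, resuspended at 30×10^6 cells/mL in 10 mM Tris–HCl, 140 mM KCl (pH 7.4), sonicated and clarified at 10,000 g. Compound (0.1 mM initial) was incubated in the extract at 37 °C. Aliquots were frozen at −80 °C and analysed by on-line cleaning C18 HPLC to derive half-life.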

[15] = Chemical stability in PBS of pH 1.2 by HPLC; type: physicochemical; conditions: buffer
Procedure, shortened: (§6)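 Compound at an initial 0.1 mM was incubated at 37 °C in buffer at pH 1.2, 7.3 or 11.5. Timed aliquots were frozen at −80 °C and analysed directly by on-line precolumn-cleaning C18 HPLC (0.05 M TEAB to TEAB/CH3CN gradient). Half-lives of decomposition were calculated.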

[16] = Chemical stability in PBS of pH 7.3 by HPLC; type: physicochemical; conditions: buffer; procedure, shortened: as §6
[17] = Chemical stability in PBS of pH 11.5 by HPLC; type: physicochemical; conditions: buffer; procedure, shortened: as §6
[18] = Chemical stability in culture media by HPLC; type: physicochemical; procedure, shortened: as §4
CCRF-CEM [19] = assay: Stability in human CEM cells by HPLC; type: ADME, cell-based; procedure, shortened: as §5

SMILES | Activity [1] | Activity [2] | Activity [3] | Activity [4] | Activity (Hepatitis C virus) | Activity (Human alphaherpesvirus 1) | Activity (Human alphaherpesvirus 2) | Activity (Vaccinia virus) | Activity [5] | Activity (Coxsackievirus B4) | Activity [6] | Activity (Human respirovirus 3) | Activity [7] | Activity (Sindbis virus) | Activity (Punta Toro virus) | Activity (HeLa) | Activity (HEL) | Activity (Vero) | Activity [8] | Activity (CCRF-CEM [9]) | also measured
BP(=O)(O)CC[C@@H]1C=C[C@H](n2cc(C)c(=O)[nH]c2=O)O1 | inactive | Non-toxic | inactive | inactive | inactive | inactive | inactive | inactive | inactive | inactive | inactive | inactive | inactive | inactive | inactive | Non-toxic | Non-toxic | Non-toxic | Non-toxic | Non-toxic | half-life [10]: 16 h; half-life [11]: 22 h; half-life [12]: > 48 h; half-life [13]: 1.6 h; half-life [14]: 3 h
BP(=O)(O)CC[C@H]1O[C@@H](n2cc(C)c(=O)[nH]c2=O)C[C@@H]1N=[N+]=[N-] | inactive | Non-toxic | inactive | inactive | inactive | inactive | inactive | inactive | inactive | inactive | inactive | inactive | inactive | inactive | inactive | Non-toxic | Non-toxic | Non-toxic | Non-toxic | Non-toxic | half-life [13]: 3.1 h; half-life [14]: > 48 h; Stability [15]: Stable; Stability [16]: Stable; Stability [17]: Stable
Cc1cn([C@H]2C=C[C@@H](CC[PH](=O)O)O2)c(=O)[nH]c1=O | inactive | Non-toxic | inactive | inactive | inactive | inactive | inactive | inactive | inactive | inactive | inactive | inactive | inactive | inactive | inactive | Non-toxic | Non-toxic | Non-toxic | Non-toxic | Non-toxic | half-life [10]: 28 h; half-life [11]: > 48 h; half-life [12]: > 48 h; half-life [13]: 11 h; half-life [14]: 2 h
Cc1cn([C@H]2C[C@H](N=[N+]=[N-])[C@@H](CC[PH](=O)O)O2)c(=O)[nH]c1=O | inactive | Non-toxic | inactive | inactive | inactive | inactive | inactive | inactive | inactive | inactive | inactive | inactive | inactive | inactive | inactive | Non-toxic | Non-toxic | Non-toxic | Non-toxic | Non-toxic | Stability [15]: Stable; Stability [16]: Stable; Stability [17]: Stable; Stability [18]: Stable; Stability (CCRF-CEM [19]): Stable
